Laboratory results from ChEMBL document CHEMBL5154824, “Design and synthesis of multifunctional microtubule targeting agents endowed with dual pro-apoptotic and anti-autophagic efficacy” (Eur J Med Chem, 2022).
The source made the active and inactive calls. No cut-off for these calls is given here.

How the values were obtained:
SCC-4 [1] = assay: Cytotoxicity against human SCC-4 cells assessed as reduction in cell viability measured after 48 hrs by alamar blue viability assay; format: functional, cell-based; details: SCC-4, 48 h
How it was run: (§1)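 Oral squamous carcinoma cells were exposed for 48 h to at least 8 increasing concentrations. Viability was read by AlamarBlue. IC50 is the concentration that halves viability, taken as the mean ± SD of at least three independent experiments.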

[2] = Induction of Pro-apoptosis in human HL-60 cells assessed as increase in apoptotic cells at 10 uM after 48 hrs by Annexin-V/PI-staining based flow cytometry; format: functional
Ca9-22 = assay: Cytotoxicity against human Ca9-22 cells assessed as reduction in cell viability measured after 48 hrs by alamar blue viability assay; format: functional, cell-based; details: Ca9-22, 48 h; how it was run: as §1
Emu-TCL1 = assay: Induction of apoptosis in mouse Emu-TCL1 cells model of CLL assessed as mitochondrial membrane depolarization at 10 uM after 48 hrs by TMRM dye based flow cytometric analysis; format: functional, cell-based
How it was run: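 Splenocytes from Eμ-TCL1 leukaemic mice were treated with 10 μM or DMSO vehicle for 48 h, then TMRM-loaded. Flow cytometry gave the percentage of TMRM-low cells as mean ± SD (n = 3).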

NIH3T3 = assay: Cytotoxicity against mouse NIH3T3 cells assessed as inhibition of cell growth measured after 24 hrs by neutral red uptake assay; format: functional, cell-based; details: NIH3T3, 24 h
How it was run: (§2)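 Neutral red uptake viability test. NIH3T3 fibroblasts or primary human oral epithelial cells were exposed to compound at 0.1 to 120 μM. EC50 was derived, with SD below 5%.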

[3] = Induction of Pro-apoptosis in human HL-60 cells assessed as increase in apoptotic cells at 10 uM after 24 hrs by TMRM dye based flow cytometric analysis; format: functional
[4] = Induction of Pro-apoptosis in human HL-60 cells assessed as increase in apoptotic cells at 25 uM after 24 hrs by TMRM dye based flow cytometric analysis; format: functional
[5] = Ratio of IC50 for cytotoxicity against human HeLa cells overexpressing tubulin beta3 assessed as inhibition of cell growth measured after 48 hrs to IC50 for cytotoxicity against human HeLa cells assessed as inhibition of cell growth measured after 48 hrs; format: functional
How it was run: (§3)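 MTT assay: cells exposed to increasing compound concentrations for 48 h. Lines were A2780 and its P-gp-overexpressing A2780AD counterpart, and HeLa and HeLa β3 (tubulin β3-overexpressing). IC50 is the mean ± SD of three independent experiments. R/S is the IC50 in the resistant line divided by that in the parental line.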

[6] = Cytotoxicity against human TR146 cells assessed as reduction in cell viability measured after 48 hrs by alamar blue viability assay; format: functional, cell-based; details: TR146, 48 h; how it was run: as §1
SCC-4 [7] = assay: Induction of apoptosis in human SCC-4 cells assessed as increase in apoptotic cells at 0.5 uM after 48 hrs by Annexin V-FITC/PI staining based flow cytometry method; format: functional, cell-based
How it was run: (§4)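 SCC4 cells were treated at 0.5 or 2 μM for 48 h, then stained with Annexin V/PI and analysed by flow cytometry. Data are mean ± SEM of three independent experiments, with an unpaired one-tailed t-test versus vehicle.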

A2780 [8] = assay: Cytotoxicity against human A2780 cells assessed as inhibition of cell growth measured after 48 hrs by MTT assay; format: functional, cell-based; details: A2780, 48 h
How it was run: (§5)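 MTT assay. Cells were exposed for 48 h to increasing concentrations of compound. Ovarian A2780 was paired with its P-gp-overexpressing A2780AD counterpart, and HeLa with HeLa β3, which overexpresses the tubulin β3 isotype. IC50 is the mean ± SD of three independent experiments.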

HeLa [9] = assay: Cytotoxicity against human HeLa cells assessed as inhibition of cell growth measured after 48 hrs by MTT assay; format: functional, cell-based; how it was run: as §5
KYSE-520 cell line [10] = assay: Induction of apoptosis in human KYSE520 cells assessed as increase in apoptotic cells at 3 to 10 uM after 72 hrs by Annexin V-FITC/PI staining based flow cytometry method; format: functional, cell-based; details: dose 3-10 µM
How it was run: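 KYSE-520 cells were treated at 3 and 10 μM for 72 h, then analysed by flow cytometry after Annexin V/PI dual staining.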

HL-60 [11] = assay: Induction of autophagy in human HL-60 cells assessed as increase in LC3-II protein level at 10 uM in presence of chloroquine […] by Immunoblotting analysis; format: functional, cell-based
[12] = Ratio of IC50 for cytotoxicity against human […] assessed as inhibition of cell growth measured after 48 hrs to IC50 for cytotoxicity against human A2780 cells assessed as inhibition of cell growth measured after 48 hrs; format: functional; how it was run: as §3
[13] = Cytotoxicity against human Primary oral epithelial cells assessed as inhibition of cell growth measured after 24 hrs by neutral red uptake assay; format: toxicity, cell-based; how it was run: as §2
A2780 [14] = assay: Cytotoxicity against human A2780AD cells assessed as inhibition of cell growth measured after 48 hrs by MTT assay; format: functional, cell-based; details: A2780, 48 h; how it was run: as §5
SCC-4 [15] = assay: Induction of apoptosis in human SCC-4 cells assessed as increase in apoptotic cells at 2 uM after 48 hrs by Annexin V-FITC/PI staining based flow cytometry method; format: functional, cell-based; how it was run: as §4
SCC-4 [16] = assay: Induction of autophagy in human SCC-4 cells assessed as increase in LC3-II to LC3-I ratio at 10 uM incubated for 30 mins in presence of EBSS followed by compound addition and measured after 3 hrs by Western blot analysis; format: functional, cell-based
How it was run: (§6)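 SCC4 cells were pre-incubated with or without EBSS for 30 min, then given 10 μM compound, with 10 μM chloroquine as reference, for 3 h. LC3-I/II was assessed by Western blot with GAPDH loading control. The LC3-II/LC3-I ratio came from densitometry, as mean ± SEM of four experiments, with an unpaired one-tailed t-test.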

SCC-4 [17] = assay: Induction of autophagy in human SCC-4 cells assessed as increase in LC3-II to LC3-I ratio at 10 uM in absence of EBSS measured after 3 hrs by Western blot analysis; format: functional, cell-based; how it was run: as §6
HL-60 [18] = assay: Induction of autophagy in human HL-60 cells assessed as increase in p62 protein level at 10 uM […] by Immunoblotting analysis; format: functional, cell-based
OE33 = assay: Cytotoxicity against human OE33 cells assessed as inhibition of cell growth measured after 72 hrs by MTT assay; format: functional, cell-based; details: OE33, 72 h
How it was run: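 Oesophageal adenocarcinoma lines were exposed to at least 8 increasing concentrations for 72 h. Viability was measured by MTT. IC50 is the mean ± SD of at least three independent experiments.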

HeLa [19] = assay: Cytotoxicity against human HeLa cells overexpressing tubulin beta3 assessed as inhibition of cell growth measured after 48 hrs by MTT assay; format: functional, cell-based; how it was run: as §5
A549 = assay: Cytotoxicity against human A549 cells assessed as inhibition of cell growth measured after 48 hrs by MTT assay; format: functional, cell-based; details: A549, 48 h
KYSE-520 cell line [20] = assay: Cytotoxicity against human KYSE520 cells assessed as inhibition of cell growth measured after 72 hrs by alamar blue viability assay; format: functional, cell-based; details: KYSE-520, 72 h
How it was run: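 KYSE-520 oesophageal cells were exposed to at least 8 increasing concentrations for 48 h or 72 h. Viability was read out to give IC50, as the mean ± SD of at least three independent experiments.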

Tubulin (Homo sapiens) = Tubulin (Homo sapiens) (UniProt P68371+Q9H4B7+P0DPH7+P68366+Q13509+Q71U36+P04350+Q3ZCM7+P07437+P68363+Q9BQE3+Q6PEY2+Q13885+Q9BVA1+Q9BUF5); assay: Binding affinity to microtubule polymerization (unknown origin) assessed as formation of microtubule at 27.5 uM measured for 2 hrs by plate reader method; format: protein-complex assay
How it was run: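 25 μM tubulin in GAB buffer with compound at 27.5 μM or DMSO vehicle; podophyllotoxin 27.5 μM as destabiliser control. Polymerisation started by raising temperature from 4 to 37 °C at time 0; microtubule formation followed as absorbance increase over time.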

HL-60 [21] = assay: Induction of autophagy in human HL-60 cells assessed as increase in LC3-II protein level at 10 uM measured up to 1 hr by Immunoblotting analysis; format: functional, cell-based
[22] = target: Nuclear factor NF-kappa-B complex (Homo sapiens) (UniProt Q00653+P19838+Q04206); assay: Inhibition of NF-kappaB phosphorylation in human HL-60 cells at 10 uM measured after 2 hrs by Immunoblotting analysis; format: cell-based
How it was run: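 HL-60 cells were treated at 10 μM or with DMSO vehicle for 2 h. Phospho-NF-κB and phospho-Erk1/2 were immunoblotted and quantified by densitometry relative to β-tubulin. Data are mean ± SD (n = 2), analysed by one-way ANOVA.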

[23] = Induction of Pro-apoptosis in human HL-60 cells assessed as increase in apoptotic cells at 20 uM after 48 hrs by TMRM dye based flow cytometric analysis; format: functional
[24] = Induction of Pro-apoptosis in human HL-60 cells assessed as increase in apoptotic cells at 50 uM after 48 hrs by TMRM dye based flow cytometric analysis; format: functional

Chain of Nuclear factor NF-kappa-B complex (Homo sapiens) (P19838 whole entry, looked up): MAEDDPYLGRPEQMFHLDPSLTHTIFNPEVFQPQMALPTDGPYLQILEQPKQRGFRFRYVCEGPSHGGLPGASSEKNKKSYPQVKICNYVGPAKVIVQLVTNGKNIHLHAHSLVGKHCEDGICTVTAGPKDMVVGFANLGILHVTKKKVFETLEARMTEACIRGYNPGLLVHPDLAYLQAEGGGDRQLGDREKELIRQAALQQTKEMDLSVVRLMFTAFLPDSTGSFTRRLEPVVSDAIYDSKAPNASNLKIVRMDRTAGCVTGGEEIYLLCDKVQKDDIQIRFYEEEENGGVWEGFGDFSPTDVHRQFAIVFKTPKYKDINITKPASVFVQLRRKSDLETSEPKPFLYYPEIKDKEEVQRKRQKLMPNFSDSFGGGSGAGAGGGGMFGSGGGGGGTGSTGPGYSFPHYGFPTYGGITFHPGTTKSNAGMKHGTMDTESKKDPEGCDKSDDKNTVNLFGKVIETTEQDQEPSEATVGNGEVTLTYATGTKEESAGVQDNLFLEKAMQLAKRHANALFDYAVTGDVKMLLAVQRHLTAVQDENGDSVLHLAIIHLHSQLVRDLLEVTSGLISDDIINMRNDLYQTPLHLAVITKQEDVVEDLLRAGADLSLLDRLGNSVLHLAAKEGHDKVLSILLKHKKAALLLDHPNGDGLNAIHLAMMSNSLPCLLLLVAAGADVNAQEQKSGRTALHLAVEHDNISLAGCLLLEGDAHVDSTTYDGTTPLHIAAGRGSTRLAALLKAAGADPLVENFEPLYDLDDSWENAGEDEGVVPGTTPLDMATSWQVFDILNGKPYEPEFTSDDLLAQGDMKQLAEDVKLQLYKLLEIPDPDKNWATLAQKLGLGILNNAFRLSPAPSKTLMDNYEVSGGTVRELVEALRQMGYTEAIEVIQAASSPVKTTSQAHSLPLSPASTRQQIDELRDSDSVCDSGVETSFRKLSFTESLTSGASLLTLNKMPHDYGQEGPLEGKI
Chain of Nuclear factor NF-kappa-B complex (Homo sapiens) (Q00653 whole entry, looked up): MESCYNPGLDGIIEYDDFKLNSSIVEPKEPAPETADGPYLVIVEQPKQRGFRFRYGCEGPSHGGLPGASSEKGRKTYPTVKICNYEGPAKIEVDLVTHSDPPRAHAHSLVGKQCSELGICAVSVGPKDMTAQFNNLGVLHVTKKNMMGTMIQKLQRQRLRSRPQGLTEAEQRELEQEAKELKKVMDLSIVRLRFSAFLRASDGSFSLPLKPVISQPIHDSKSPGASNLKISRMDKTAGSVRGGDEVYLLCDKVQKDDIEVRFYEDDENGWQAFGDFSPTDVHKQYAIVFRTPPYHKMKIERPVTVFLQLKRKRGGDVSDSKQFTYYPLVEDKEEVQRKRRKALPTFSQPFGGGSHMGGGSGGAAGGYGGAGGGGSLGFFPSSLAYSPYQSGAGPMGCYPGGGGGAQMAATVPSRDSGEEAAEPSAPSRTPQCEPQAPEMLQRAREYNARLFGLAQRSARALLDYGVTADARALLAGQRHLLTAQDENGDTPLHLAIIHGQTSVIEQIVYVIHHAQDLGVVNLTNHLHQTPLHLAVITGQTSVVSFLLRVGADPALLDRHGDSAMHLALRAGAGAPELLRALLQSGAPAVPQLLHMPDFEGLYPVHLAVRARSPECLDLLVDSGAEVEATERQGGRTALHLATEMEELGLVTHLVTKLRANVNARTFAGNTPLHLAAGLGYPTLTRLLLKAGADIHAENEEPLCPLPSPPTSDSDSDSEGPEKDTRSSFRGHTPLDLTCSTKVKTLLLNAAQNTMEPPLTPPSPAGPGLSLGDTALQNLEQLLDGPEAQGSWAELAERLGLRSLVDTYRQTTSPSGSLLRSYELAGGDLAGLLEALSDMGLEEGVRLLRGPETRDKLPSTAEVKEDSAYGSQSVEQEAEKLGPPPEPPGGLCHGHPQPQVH
Chain of Nuclear factor NF-kappa-B complex (Homo sapiens) (Q04206 whole entry, looked up): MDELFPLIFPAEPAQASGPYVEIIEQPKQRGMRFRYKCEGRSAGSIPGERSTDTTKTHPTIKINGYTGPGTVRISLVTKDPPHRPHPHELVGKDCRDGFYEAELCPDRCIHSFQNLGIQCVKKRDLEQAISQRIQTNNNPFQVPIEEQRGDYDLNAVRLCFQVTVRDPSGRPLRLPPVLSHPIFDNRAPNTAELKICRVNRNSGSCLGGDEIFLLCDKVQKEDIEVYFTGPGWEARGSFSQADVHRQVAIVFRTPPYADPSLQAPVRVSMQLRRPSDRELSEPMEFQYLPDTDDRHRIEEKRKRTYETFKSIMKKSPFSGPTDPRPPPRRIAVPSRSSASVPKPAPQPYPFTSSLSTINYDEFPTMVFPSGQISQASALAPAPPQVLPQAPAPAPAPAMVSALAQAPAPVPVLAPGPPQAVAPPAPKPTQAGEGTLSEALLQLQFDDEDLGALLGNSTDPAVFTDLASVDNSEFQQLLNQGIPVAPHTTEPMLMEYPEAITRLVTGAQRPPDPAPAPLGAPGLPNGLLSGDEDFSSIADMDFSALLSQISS

With `CN(C)C(=O)OC1=C(c2cccc3ccccc23)Oc2ccccc2-n2cccc21` the IC50 (SCC-4 [1]) was 0.16 µM, the Activity [2] was “>=70%” and the IC50 (Ca9-22) was 0.17 µM.
With `CC(C)(C)OC(=O)N1CCC(C(=O)OC2=C(c3cccc4ncccc34)Oc3cc4ccccc4cc3-n3cccc32)CC1` the Activity (Emu-TCL1) was “Active”, the EC50 (NIH3T3) was 6 µM and the Activity [2] was “>=30%”.
With `CC(=O)OC1=C(c2cccc3ccccc23)Oc2ccc(C)cc2-n2cccc21` the Activity [3] was less than 30%, the EC50 (NIH3T3) was 0.3 µM and the Activity [4] was “>=50%”.
For `CN(C)C(=O)OC1=C(c2cccc3ccccc23)Oc2ccc(Cl)cc2-n2cccc21`, the Activity [3] was “>=50%” and the Activity [4] was “>=50%”.
For `CC(=O)OC1=C(c2cccc3ccccc23)Oc2ccc(N3CCN(C)CC3)cc2-n2cccc21`, the Activity (Emu-TCL1) was “Active”, the EC50 (NIH3T3) was 45 µM and the Activity [2] was less than 30%.
In the case of `CCN(CC)CCCC(C)NC(=O)OC1=C(c2cccc3ncccc23)Oc2cc3ccccc3cc2-n2cccc21` (racemic), the “Ratio IC50” value [5] is reported as 0.72, the IC50 [6] is reported as 1.5 µM and the Activity (SCC-4 [7]) is reported as “Active”. The IC50 (A2780 [8]) was 1.03 µM, the IC50 (HeLa [9]) was 0.921 µM and the Activity (KYSE-520 cell line [10]) was “Active”. The Activity (HL-60 [11]) was “Active”, the “Ratio IC50” value [12] was 1.18 and the EC50 at 24 h [13] was 45 µM. The IC50 (A2780 [14]) was 1.21 µM, the Activity (SCC-4 [15]) was “Active” and the IC50 (SCC-4 [1]) was 0.91 µM. For the same compound, the Activity (SCC-4 [16]) was “Active”, the Activity (SCC-4 [17]) was “Active” and the Activity (Emu-TCL1) was “Active”. The Activity (HL-60 [18]) was “Active”, the EC50 (NIH3T3) was 6 µM and the IC50 (OE33) was 1.38 µM. The IC50 (HeLa [19]) was 0.661 µM, the IC50 (A549) was 1.38 µM and the Activity [2] was “>=70%”. The IC50 (KYSE-520 cell line [20]) was 41.9 µM, the Activity (Tubulin (Homo sapiens)) was “Active” and the IC50 (Ca9-22) was 2 µM. For the same compound, the Activity (HL-60 [21]) was “Active” and the inhibition [22] was “Active”.
In the case of `CC(=O)OC1=C(c2cccc3ccccc23)Oc2ccc(N3CCN(C(C)=O)CC3)cc2-n2cccc21`, the Activity [23] is reported as less than 30% and the Activity [24] is reported as “>=70%”.
With `CCN(CC)CCCC(C)Nc1ccnc2cc(Cl)ccc12` (centres undefined) the Activity (SCC-4 [16]) was “Active” and the Activity (SCC-4 [17]) was “Active”.
